ChEMBL document CHEMBL4002598, “Fusaric acid and analogues as Gram-negative bacterial quorum sensing inhibitors” (Eur J Med Chem, 2017)
The source made the active and inactive calls. No cut-off for these calls is given here.

Columns and labels:
[1] = biological target: T1, HTH-type quorum-sensing regulator RhlR (Pseudomonas aeruginosa (strain ATCC 15692 / PAO1 / 1C / PRS 101 / LMG12228)) (UniProt P54292); test: Inhibition of RhlR-dependent quorum sensing activity in Pseudomonas aeruginosa harboring reporter plasmid rhlA-gfp assessed as reduction in GFP expression up to 100 ug/ml measured every 15 mins for 14 hrs by fluorescence assay
T1 sequence (whole entry): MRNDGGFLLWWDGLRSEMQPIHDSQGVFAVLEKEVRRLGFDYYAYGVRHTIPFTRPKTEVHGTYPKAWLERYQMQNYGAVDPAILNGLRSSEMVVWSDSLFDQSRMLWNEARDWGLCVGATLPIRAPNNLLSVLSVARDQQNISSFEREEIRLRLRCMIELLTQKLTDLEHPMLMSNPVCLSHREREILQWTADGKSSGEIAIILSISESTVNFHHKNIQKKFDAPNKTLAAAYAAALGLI
Outline: (§1)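 P. aeruginosa lasB-gfp and rhlA-gfp reporters, grown 16 h at 37 °C with shaking, then diluted to OD450 0.1 in BT minimal medium (10% A10, 0.5% glucose, 0.5% Casamino Acids). No added signal molecule. Fluorescence at 485/535 nm and growth monitored every 15 min for 14 h at 34 °C. Concentrations up to 100 µg/ml.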

Escherichia coli [2] = test: Growth inhibition of Escherichia coli at 3.13 ug/ml
Outline: (§2)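 E. coli luxI-gfp reporter: overnight culture 16 h, 37 °C, 180 rpm, diluted to OD450 0.1 in BT minimal medium with 10% A10, 0.5% glucose, 0.5% Casamino Acids. 3-oxo-C6-HSL at 10 nM final. Growth read as OD450 every 15 min over 14 h at 34 °C alongside GFP. Triplicate, 2-fold dilutions from 100 μg/ml.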

Escherichia coli [3] = test: Growth inhibition of Escherichia coli at 6.2 to 100 ug/ml; outline: as §2
Saccharomyces cerevisiae = test: Inhibition of yeast Pma1 at 100 uM preincubated for 30 mins by spectrophotometric method
Outline: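 Pma1 purified from Saccharomyces cerevisiae plasma membrane, 0.5 µg per reaction. Enzyme preincubated 30 min at room temperature with 100 µM compound. Reaction buffer: 5 mM ATP, 10 mM MgSO4, 50 mM KNO3, 5 mM NaN3, 3.5 mM molybdate, 20 mM MES-KOH pH 5.9. Run 30 min, then stopped with acidic molybdate/ascorbate/SDS. Released phosphate read at 860 nm after arsenite-citrate treatment (Baginski method).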

Pseudomonas aeruginosa = test: Inhibition of LasR-dependent quorum sensing activity in Pseudomonas aeruginosa harboring reporter plasmid lasB-GFP assessed as reduction in GFP expression up to 100 ug/ml measured every 15 mins for 14 hrs by fluorescence assay; outline: as §1
Escherichia coli [4] = test: Inhibition of LuxR-dependent quorum sensing activity in Escherichia coli harboring reporter plasmid LuxI-GFP assessed as reduction in 3-oxo-C6-HSL-induced GFP expression at 3.1 ug/ml measured every 15 mins for 14 hrs by fluorescence assay
Outline: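 E. coli luxI-gfp monitor: overnight culture 16 h, 37 °C, 180 rpm, diluted to OD450 0.1 in BT minimal medium with 10% A10, 0.5% glucose, 0.5% Casamino Acids. Signal 3-oxo-C6-HSL at 10 nM final. GFP read at ex 485/em 535 nm and OD450 every 15 min, 14 h, 34 °C. Triplicate, 2-fold dilutions from 100 μg/ml.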

SMILES: CCCCc1ccc(C(=O)O)nc1 [FUSARIC ACID]
- inhibition [1]: inactive
- growth inhibition (GI) (Escherichia coli [2]): Non-Toxic
- growth inhibition (GI) (Escherichia coli [3]): Toxic
- inhibition (Saccharomyces cerevisiae): inactive
- inhibition (Pseudomonas aeruginosa): inactive
- inhibition (Escherichia coli [4]): Active
